Assay [1] deals with HL-60. Nature of the assay: Cytotoxicity against human HL60 cells after 72 hrs by MTT assay. The format is functional, cell-based. The following applies: HL-60, 72 h.
The subject of assay [2] is PBMC. Nature of the assay: Cytotoxicity against human PBMC cells after 72 hrs by Alamar Blue assay. The format is cell-based. In general terms: Alamar Blue is a resazurin reagent that responds to reducing activity.
Assay [3] concerns SF-295. Description: Cytotoxicity against human SF295 cells after 72 hrs by MTT assay. The following applies: SF-295, 72 h. The format is functional, cell-based. A general note: Tetrazolium assays rely on reduction of a dye to a coloured formazan, in cell work by metabolically active cells.
Assay [4] concerns HCT-8. Description: Cytotoxicity against human HCT8 cells after 72 hrs by MTT assay. The format is functional, cell-based. The following applies: HCT-8, 72 h.
Assay [5] relates to MDA-MB-435. Description: Cytotoxicity against human MDA-MB-435 cells after 72 hrs by MTT assay. The format is functional, cell-based. The following applies: MDA-MB-435, 72 h.
Assay [6] deals with HL-60. Description: Induction of apoptosis in human HL60 cells assessed as apoptotic nuclei at 5 uM after 24 hrs by acridine orange/ethidium bromide staining based fluorescence microscopy in presence of 1-bromoheptane. The format is functional. A digest of the protocol:
(§1)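 Cells exposed 24 h, with or without 24 h pretreatment with 1-bromoheptane. Cell suspension mixed with acridine orange/ethidium bromide (each 100 in PBS) and spread on slide. 300 cells counted per point by fluorescence microscopy to give % apoptotic cells. Mean ± S.E.M. of three experiments.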

The test system of assay [7] is HCT-8. Nature of the assay: Induction of apoptosis in human HCT8 cells assessed as apoptotic nuclei at 5 uM after 24 hrs by acridine orange/ethidium bromide staining based fluorescence microscopy in presence of 1-bromoheptane. The format is functional. Summed up:
as §1

The subject of assay [8] is MDA-MB-435. Nature of the assay: Induction of apoptosis in human MDA-MB-435 cells assessed as apoptotic nuclei at 5 uM after 24 hrs by acridine orange/ethidium bromide staining based fluorescence microscopy. The format is functional. Summed up:
as §1

Assay [9] deals with SF-295. Nature of the assay: Induction of apoptosis in human SF295 cells assessed as apoptotic nuclei at 5 uM after 24 hrs by acridine orange/ethidium bromide staining based fluorescence microscopy. The format is functional. Summed up:
as §1

Assay [10] concerns SF-295. Description: Induction of apoptosis in human SF295 cells assessed as apoptotic nuclei at 5 uM after 24 hrs by acridine orange/ethidium bromide staining based fluorescence microscopy in presence of 1-bromoheptane. The format is functional. A digest of the protocol: as §1
Assay [11] has as its system MDA-MB-435. Description: Induction of apoptosis in human MDA-MB-435 cells assessed as apoptotic nuclei at 5 uM after 24 hrs by acridine orange/ethidium bromide staining based fluorescence microscopy in presence of 1-bromoheptane. The format is functional. Summed up:
as §1

Assay [12] deals with HL-60. Description: Induction of apoptosis in human HL60 cells assessed as apoptotic nuclei at 5 uM after 24 hrs by acridine orange/ethidium bromide staining based fluorescence microscopy. The format is functional. Summed up: as §1
The subject of assay [13] is HCT-8. Description: Induction of apoptosis in human HCT8 cells assessed as apoptotic nuclei at 5 uM after 24 hrs by acridine orange/ethidium bromide staining based fluorescence microscopy. The format is functional. A digest of the protocol:
as §1

Usually IC50 stands for the concentration that gives 50% inhibition. The low end stands for higher potency, the high end for lower potency.

With `CC1(C)OC2=C(C(=O)C(=O)c3ccccc32)[C@H](N=[N+]=[N-])[C@H]1Br`, the IC50 in assay [1] was found to be 1.43 µM; in assay [2] it was 3.58 µM; in [3] it was 1.93 µM; in assay [4], 2.42 µM; in [5] it was 1.54 µM.
Regarding `CCCC1=C(OC2(CCC)C(=O)C(=O)c3ccccc3C2=O)C(=O)c2ccccc2C1=O` (stereo not given), the concentration for half-maximal inhibition (IC50) in assay [1], in assay [2], in [3], in assay [4] and in [5] was more than 11.6 µM each time.
As to `O=C1c2ccccc2C(=O)c2c1ccc1nc(-c3ccccc3F)[nH]c21`, the IC50 in [1], in assay [2], in assay [3], in [4] and in assay [5] was more than 14.6 µM each time.
With `CC1(C)OC2=C(C(=O)C(=O)c3ccccc32)[C@H](n2cc(-c3ccc(Br)cc3)nn2)[C@H]1Br`, the IC50 amounted to 1.67 µM in assay [1]; 4.01 µM in assay [2]; 2.33 µM in assay [3]; 2.24 µM in [4]; 1.99 µM in [5].
In the case of `O=C1c2ccccc2C(=O)c2c1ccc1nc(-c3ccccc3O)[nH]c21`, the Activity in [6] was determined as 12.59%; in [7] it was 4.19%; in assay [8] it was 7.39%; in [9], 11.73%; in assay [10], 9.91%; in assay [11] it was 10.04%. Besides, the Activity in assay [12] stood at 8.21%; in assay [13], 6.48%. For the same compound, the IC50 was more than 14.7 µM in assay [1]; more than 14.7 µM in assay [2]; 3.87 µM in [3]; 3.64 µM in assay [4]; more than 14.7 µM in assay [5].
With `CCCC1=C(O)C(=O)c2ccccc2C1=O`, the IC50 in assay [1], in assay [2], in [4] and in assay [5] was more than 23.1 µM each time.
On to `CC(C)CC1=C(O)C(=O)c2ccccc2C1=O`, for which the IC50 in assay [1], in assay [2], in [3], in assay [4] and in assay [5] was more than 21.7 µM throughout.
For `O=C1c2ccccc2C(=O)c2c1ccc1nc(-c3ccc(F)cc3)[nH]c21`, the IC50 in assay [1], in [2], in assay [3], in assay [4] and in assay [5] was more than 14.6 µM in each case.
In the case of `CC(C)CCC1=C(O)C(=O)c2ccccc2C1=O`, the IC50 in [1], in assay [2], in assay [3], in assay [4] and in [5] was more than 20.5 µM in each case.
Take `CC(C)CC1=C(O)C(=O)C2=C(CCCC2)C1=O`: the IC50 in [1], in [2], in assay [3], in assay [4] and in [5] was more than 21.4 µM throughout.
Consider `CCCC1=C(OC2(CCC)C(=O)C(=O)C3=C(CCCC3)C2=O)C(=O)C2=C(CCCC2)C1=O` (stereo not given), for which the Activity was determined as 11.04% in assay [6]; 11.7% in [7]; 8.56% in assay [8]; 11.73% in assay [9]; 13.97% in assay [10]; 12.09% in [11]. For the same compound, the Activity is 9.13% in assay [12] and 9.27% in assay [13]. The IC50 in [1], in [2], in assay [3], in [4] and in [5] was more than 11.4 µM in each case.
For the compound `CC(C)CCC1=C(OC2(CCC(C)C)C(=O)C(=O)C3=C(CCCC3)C2=O)C(=O)C2=C(CCCC2)C1=O` (stereo not given), the Activity in assay [6] is 10.62%; in assay [7], 10.33%; in assay [8] it was 8.38%; in assay [9] it was 8.33%; in [10] it was 12.06%; in [11] it was 13.72%. For the same compound, the Activity in assay [12] worked out at 10.21%; in [13] it was 5.85%. The IC50 in assay [1], in [2], in assay [3], in assay [4] and in assay [5] was more than 10.1 µM throughout.
Regarding `Cc1ccccc1-c1nc2ccc3c(c2[nH]1)C(=O)c1ccccc1C3=O`, the Activity in [6] came to 10.75%; in assay [7] it was 9.17%; in assay [8], 6.33%; in assay [9], 11.85%; in assay [10], 13.95%; in assay [11], 10.38%. The Activity in [12] is reported as 11.47%; in assay [13], 5.33%. The concentration for half-maximal inhibition (IC50) in assay [1], in assay [2], in assay [3], in assay [4] and in assay [5] was more than 14.8 µM in each case.
On to `O=C1c2ccccc2C(=O)c2c1ccc1nc(-c3ccc(O)cc3)[nH]c21`, for which the Activity in [6] stood at 14.26%; in assay [7], 11.16%; in [8], 9.56%; in [9] it was 5.93%; in [10] it was 10.18%; in assay [11], 13.07%. Further, the figures for the Activity in assay [12] and in [13] were 10.7% and 8.51%, respectively. Further, the IC50 in assay [1], in [2], in assay [3], in [4] and in assay [5] was more than 14.7 µM throughout.
`CC(C)CCC1=C(O)C(=O)C2=C(CCCC2)C1=O`: the IC50 in [1], in assay [2], in [3], in assay [4] and in [5] was more than 20.1 µM in each case.
For `CC1(C)OC2C(=O)c3ccccc3C(=O)C2[C@@H](N=[N+]=[N-])[C@@H]1Br` (stereo not given in full), the IC50 in assay [1] stood at 5.68 µM; in assay [2] it was 11.3 µM; in [3] it was 13.8 µM; in assay [4] it was 12.4 µM; in [5] it was 3.97 µM.
Regarding `Cc1ccc(-c2nc3ccc4c(c3[nH]2)C(=O)c2ccccc2C4=O)cc1`, the Activity turned out to be 9.62% in [6]; 9.31% in assay [7]; 7.49% in assay [8]; 5.82% in [9]; 4.17% in [10]; 12.27% in [11]. For the same compound, the Activity in assay [12] stood at 5.27%; in assay [13], 8.72%. Besides, the IC50 in assay [1], in [2], in assay [3], in assay [4] and in [5] was more than 14.8 µM throughout.
`COc1ccc(-c2cn([C@H]3C4=C(OC(C)(C)[C@@H]3Br)c3ccccc3C(=O)C4=O)nn2)cc1`: the IC50 in assay [1] worked out at 1.88 µM; in [2], 2.52 µM; in assay [3] it was 3.01 µM; in [4] it was 3.21 µM; in assay [5] it was 1.92 µM.
For `CC1=C(OC2(C)C(=O)c3ccccc3C2=O)C(=O)c2ccccc2C1=O`, in that order: more than 14.4 µM, more than 14.4 µM, more than 14.4 µM, more than 14.4 µM and more than 14.4 µM.
On to `O=C1c2ccccc2C(=O)c2c1ccc1nc(-c3cccc(O)c3)[nH]c21`, for which the Activity in assay [6] turned out to be 8.17%; in [7] it was 7.25%; in assay [8] it was 12.51%; in assay [9] it was 13.51%; in assay [10], 9.66%; in assay [11], 13.75%. Besides, the Activity stood at 10.49% in [12] and 12.73% in [13]. Moreover, the IC50 in assay [1], in assay [2], in [3], in assay [4] and in assay [5] was more than 14.7 µM each time.
For the compound `CCCC1=C(O)C(=O)C2=C(CCCC2)C1=O`, the IC50 in assay [1] was more than 22.7 µM; in assay [2], more than 22.7 µM; in [3], more than 22.7 µM; in assay [4] it was 3.99 µM; in assay [5], more than 22.7 µM.
Turning to `O=C1c2ccccc2C(=O)c2c1ccc1nc(-c3cccc(F)c3)[nH]c21`, the half-inhibitory concentration (IC50) in assay [1], in [2], in assay [3], in assay [4] and in [5] was more than 14.6 µM in each case.
On to `COc1cc(-c2nc3ccc4c(c3[nH]2)C(=O)c2ccccc2C4=O)ccc1O`, for which the IC50 in assay [1], in assay [2], in assay [3], in assay [4] and in assay [5] was more than 13.6 µM each time.
For `CC(C)CC1=C(OC2(CC(C)C)C(=O)C(=O)C3=C(CCCC3)C2=O)C(=O)C2=C(CCCC2)C1=O` (stereo not given), the IC50 in [1], in [2], in assay [3], in assay [4] and in assay [5] was more than 10.7 µM each time.
In the case of `CC(C)CC1=C(OC2(CC(C)C)C(=O)C(=O)c3ccccc3C2=O)C(=O)c2ccccc2C1=O` (stereo not given), the IC50 in [1], in [2], in [3], in assay [4] and in assay [5] was more than 10.9 µM each time.
